Shown are actives, neighbours in structure and some others; about 1.4% of the full set was active somewhere.
DAGLB inhibitor: DAGLB lipase inhibitors, primary screen, biochemical, fluorescence, HTS | HEK293T DAGLB membrane lysate, EnzChek fluorogenic substrate | Diacylglycerol lipase-beta (Homo sapiens), Q8NCG7 | 0.059% of 340,000 active | inhibition, % at 5.17 µM | AID 504411, 2011; in the data active means inhibition above about 34%;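 further: 0% = enzyme with vehicle and 100% = wells lacking enzyme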
Target sequence (Q8NCG7 whole entry, looked up): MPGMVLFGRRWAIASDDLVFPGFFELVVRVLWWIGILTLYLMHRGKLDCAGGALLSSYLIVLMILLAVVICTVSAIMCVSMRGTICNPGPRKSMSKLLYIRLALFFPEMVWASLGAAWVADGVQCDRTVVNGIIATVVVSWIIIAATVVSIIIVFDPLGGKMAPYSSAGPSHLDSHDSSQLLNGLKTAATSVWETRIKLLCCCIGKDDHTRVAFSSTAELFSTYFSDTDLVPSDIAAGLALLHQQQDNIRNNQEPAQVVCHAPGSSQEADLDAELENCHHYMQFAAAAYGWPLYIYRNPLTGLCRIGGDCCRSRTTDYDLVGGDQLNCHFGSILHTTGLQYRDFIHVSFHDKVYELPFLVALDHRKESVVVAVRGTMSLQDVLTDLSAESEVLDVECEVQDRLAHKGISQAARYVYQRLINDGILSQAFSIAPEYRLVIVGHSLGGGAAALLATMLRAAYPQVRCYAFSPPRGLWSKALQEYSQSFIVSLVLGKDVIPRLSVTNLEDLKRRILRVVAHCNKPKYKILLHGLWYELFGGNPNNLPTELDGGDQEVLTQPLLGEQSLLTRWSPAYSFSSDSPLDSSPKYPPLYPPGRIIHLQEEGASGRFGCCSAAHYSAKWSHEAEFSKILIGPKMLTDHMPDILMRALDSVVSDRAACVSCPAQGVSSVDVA
MOR-DOR inv ag: inverse agonists of MOR-DOR heterodimerization, primary screen, cell-based, luminescence | inhibition, % at 9.3 µM | 0.21% of 340,000 active | Mu-type opioid receptor (Homo sapiens) + Delta-type opioid receptor (Homo sapiens), … | cell-based MOR-DOR heterodimer luminescence, inverse agonism | AID 504357, 2011; in the data active means inhibition above about 22%, passing the limit was not always enough;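 further: 0% = cells with DMSO and 100% = wells without cells with DMSO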
OPRM1-OPRD1 ag: agonists of OPRM1-OPRD1 heterodimerization, primary screen, cell-based, luminescence; Mu-type opioid receptor (Homo sapiens) + Delta-type opioid receptor (Homo sapiens), …; cells; activation, % at 9.3 µM; 0.3% of 340,000 active; in the data active means activation above about 18%;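 further: 0% = vehicle-treated cells and 100% = reference agonist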
HTR5A ag: HTR5A agonists in luminescence cell assay, primary screen, counter-screen for OPRM1-OPRD1 heterodimer agonist project, full-deck HTS. cell-based. 0.61% of 340,000 active. AID 504692, 2011. activation, % at 9.3 µM; in the data active means activation mostly above about 9.5%, no sharp cut-off; inactive means mostly below about 7.6%;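 further: 0% = cells with vehicle only and 100% = reference agonist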
HTR5A inv ag: HTR5A inverse agonists in luminescence cell assay, primary screen, counter-screen for OPRM1-OPRD1 heterodimer inverse agonist project, full-deck HTS; 5-hydroxytryptamine receptor 5A (Homo sapiens), P47898; HTR5A cell line, inverse agonism; inhibition, % at 9.3 µM; 0.083% of 340,000 active; AID 504634, 2011; in the data active means inhibition mostly above about 23%, no sharp cut-off; inactive means mostly below about 18%;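 further: 0% = cells with DMSO and 100% = no-cell wells with DMSO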
Arrestin-AP2 inh: inhibitors of beta-arrestin/AP2 binding, primary screen, biochemical, GPCR trafficking, flow cytometry | beta-arrestin 1 C-terminal peptide binding to AP2 beta2-adaptin appendage (human) | inhibition, % at 10 µM | AID 504490, 2011 | FITC-arrestin peptide / GST-AP2 beads; AP2 beta2 appendage carries R879A mutation | 0.31% of 340,000 active;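 active means inhibition above a set limit, near 3 SD of compounds lacking own fluorescence, cut at about 54% in these data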;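 further: plate controls were DMSO wells for no effect and 5 µM unlabelled arrestin peptide for full effect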
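Material – GST-tagged AP2 beta2-adaptin appendage (R879A) on 4 µm glutathione beads · Probe or stimulus – fluorescein-tagged arrestin peptide at 50 nM final · Timing – 12 min plus 1 h, RT · Detection – bead flow cytometry, FITC channel · Read-out basis – inhibition as reduced fluorescein signal on beads, percent · Medium – PBS plus Tween 20 (0.05%) and BSA (0.1%)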
Arr AP2 CP1: inhibitors of arrestin peptide binding to AP2, confirmation, biochemical, cherry pick 1, flow cytometry beads; 2% of 1,300 active; inhibition, % at 10 µM; AID 504908, 2011; GST-AP2 beads, FITC arrestin peptide binding; GST-fused beta2-adaptin appendage, R879A mutant; shares compounds with Arrestin-AP2 inh;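 active means inhibition above a set limit, roughly 3 SD of non-fluorescent compound noise, cut at about 38% in these data; inactive means inhibition at or below that limit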;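 further: loss of bead fluorescence from 50 nM FITC arrestin peptide bound to appendage; 0% = negative control wells and 100% = excess unlabelled arrestin peptide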
GST-FITC bead: GST-fluorescein capture on glutathione beads, confirmation, artefact control for arrestin-AP2 inhibitor project, biochemical, cherry pick 1, flow cytometry | shares compounds with Arrestin-AP2 inh | GST-fluorescein binding to GSH beads, fluorescence, counter-screen | inhibition, % at 10 µM | 2% of 1,300 active | AID 588338, 2011;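 active means inhibition above 50%, about 3 SD of the inhibition seen with non-fluorescent compounds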;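 further: fluorescein maleimide labelled GST captured on 4 micron glutathione beads; higher means more loss of bead fluorescence from quenching or blocked binding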
The depositor's hits bear a star.

FC(F)(F)C1=NNC(c2ccc3ccccc3c2)=NN1 was read as DAGLB inhibitor -3.
For Cc1c(C(=O)N/N=C/c2ccccc2)[nH]c2ccc(Cl)cc12 the results were DAGLB inhibitor -17, MOR-DOR inv ag -8, OPRM1-OPRD1 ag 1, HTR5A ag 3, HTR5A inv ag -10 and Arrestin-AP2 inh -1.
Screening CCCOc1ccc(C(=O)CCNc2cccc(Cl)c2)cc1 returned DAGLB inhibitor -13, MOR-DOR inv ag -19, OPRM1-OPRD1 ag 4, HTR5A ag 1, HTR5A inv ag -3, Arrestin-AP2 inh 57*, Arr AP2 CP1 5 and GST-FITC bead -1.
`CCn1c(=O)n(CC)c2cc(N3CCCC3)c(NC(=O)c3cccc(Cl)c3)cc21` gave DAGLB inhibitor 1, MOR-DOR inv ag 22, OPRM1-OPRD1 ag -4, HTR5A ag 3, HTR5A inv ag -16, Arrestin-AP2 inh 4, Arr AP2 CP1 -7 and GST-FITC bead 0.
Screening COc1ccc2c(c1)c1ccc3c(c1n2C)C(=O)C=CC3=O returned DAGLB inhibitor 6, MOR-DOR inv ag -12, OPRM1-OPRD1 ag 3, HTR5A ag 6, HTR5A inv ag -24, Arrestin-AP2 inh 57*, Arr AP2 CP1 33 and GST-FITC bead 3.
Screening Cn1c(=Nc2ccccc2)sc2ccccc21 returned DAGLB inhibitor -3, MOR-DOR inv ag -51, OPRM1-OPRD1 ag 9, HTR5A ag 10, HTR5A inv ag 3 and Arrestin-AP2 inh 40.
CCCCNC(=O)N1c2ccccc2CC1C (stereo unspecified) was read as DAGLB inhibitor -1, MOR-DOR inv ag 6, OPRM1-OPRD1 ag -1, HTR5A ag 3, HTR5A inv ag -8, Arrestin-AP2 inh 57*, Arr AP2 CP1 13 and GST-FITC bead -9.
Screening CCOC(=O)C1=C(COC(=O)C(C)(C)Oc2ccc(Cl)cc2)NC(=O)NC1C (stereo unspecified) returned DAGLB inhibitor 3, MOR-DOR inv ag -4, OPRM1-OPRD1 ag 1, HTR5A ag 2, HTR5A inv ag -6, Arrestin-AP2 inh 19, Arr AP2 CP1 -6 and GST-FITC bead -5.
O=C(COC(=O)c1ccc(F)cc1F)Nc1ccc2c(c1)OCO2 was read as DAGLB inhibitor -6.
CCn1c(=O)n(CC)c2cc(N3CCCC3)c(NC(=O)c3cccc(C)c3)cc21 was read as DAGLB inhibitor -5, MOR-DOR inv ag 10, OPRM1-OPRD1 ag -2, HTR5A ag -3, HTR5A inv ag 6, Arrestin-AP2 inh 64*, Arr AP2 CP1 9 and GST-FITC bead 7.
Cc1ccc(N2C(=N)/C(=C3/Nc4ccccc4S3)C(c3ccccc3)C2=O)cc1 (stereo unspecified) was read as DAGLB inhibitor -2, MOR-DOR inv ag 9, OPRM1-OPRD1 ag -2, HTR5A ag 2, HTR5A inv ag 17, Arrestin-AP2 inh 56*, Arr AP2 CP1 1 and GST-FITC bead -3.
For COc1ccc(S(=O)(=O)N(C)C[C@H]2Oc3ccc(NS(=O)(=O)c4cn(C)cn4)cc3C(=O)N([C@H](C)CO)C[C@@H]2C)cc1 the results were DAGLB inhibitor 0, MOR-DOR inv ag 1, OPRM1-OPRD1 ag 0, HTR5A ag 2, HTR5A inv ag -6, Arrestin-AP2 inh 73*, Arr AP2 CP1 0 and GST-FITC bead -3.
`Cn1c(N)c(C(=O)COC(=O)c2cncc(Br)c2)c(=O)n(C)c1=O` gave DAGLB inhibitor 1, MOR-DOR inv ag -3, OPRM1-OPRD1 ag 1, HTR5A ag 2, HTR5A inv ag -5, Arrestin-AP2 inh 61*, Arr AP2 CP1 -9 and GST-FITC bead 6.
Cc1ccc(NC(=O)Nc2cnccn2)cc1 was read as DAGLB inhibitor -1, MOR-DOR inv ag 17, OPRM1-OPRD1 ag -3, HTR5A ag -4, HTR5A inv ag 9, Arrestin-AP2 inh 45, Arr AP2 CP1 -8 and GST-FITC bead 10.
For CCN(CC)c1ccc(Nc2nc(N3CCOCC3)c3ccccc3n2)cc1 the results were DAGLB inhibitor 1, MOR-DOR inv ag -27, OPRM1-OPRD1 ag 5, HTR5A ag 2, HTR5A inv ag -11, Arrestin-AP2 inh 59*, Arr AP2 CP1 13 and GST-FITC bead 11.
Screening Cc1ccc(S(=O)(=O)CCc2ccccn2)cc1 returned DAGLB inhibitor 2, MOR-DOR inv ag 13, OPRM1-OPRD1 ag -2, HTR5A ag 5, HTR5A inv ag -14 and Arrestin-AP2 inh 13.
C=CCSc1nnc(NC(=O)C2CC(=O)N(Cc3ccc(C)cc3)C2)s1 (stereo unspecified) was read as DAGLB inhibitor 0, MOR-DOR inv ag 15, OPRM1-OPRD1 ag -4, HTR5A ag 0, HTR5A inv ag -24, Arrestin-AP2 inh 56*, Arr AP2 CP1 -11 and GST-FITC bead 0.
For O=C(NCC1(N2CCOCC2)CCCCC1)c1cccc(S(=O)(=O)Nc2ccc(F)cc2)c1 the results were DAGLB inhibitor 2, MOR-DOR inv ag 4, OPRM1-OPRD1 ag -1, HTR5A ag -2, HTR5A inv ag -3, Arrestin-AP2 inh -8, Arr AP2 CP1 -2 and GST-FITC bead -1.
Screening C=CCn1c(SCC(=O)NCC2CCCO2)nc2c([nH]c3ccccc32)c1=O (stereo unspecified) returned DAGLB inhibitor 3, MOR-DOR inv ag 14, OPRM1-OPRD1 ag -3, HTR5A ag -1, HTR5A inv ag 15 and Arrestin-AP2 inh 1.
For CCSc1nc(N2CCOCC2)c2c(c1C#N)CC(C)(C)N(C)C2 the results were DAGLB inhibitor 1, MOR-DOR inv ag 14, OPRM1-OPRD1 ag -3, HTR5A ag 3, HTR5A inv ag -1, Arrestin-AP2 inh 54*, Arr AP2 CP1 -15 and GST-FITC bead -6.
For CN1CCN(C(=O)c2ccc3c(Cl)c4c(nc3c2)CCCC4)CC1 the results were DAGLB inhibitor -4, MOR-DOR inv ag 12, OPRM1-OPRD1 ag -2, HTR5A ag 0, HTR5A inv ag 17, Arrestin-AP2 inh 64*, Arr AP2 CP1 -6 and GST-FITC bead -4.
`COc1cc2c(cc1OC)C(CNC(=O)C=Cc1ccccc1)C2` (stereo unspecified) gave DAGLB inhibitor -2.

Source: PubChem
